Columns and labels:
[1] = AUC in CD1 (ICR) mouse at 3 mg/kg, iv; assay type: ADME, organism-based; parameters: dose 3 mg/kg, route intravenous; conditions: plasma
Method in brief: (§1)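 Male fasted CD1 (ICR) mice dosed i.v. 3 mg/kg or p.o. 10 mg/kg (10 mL/kg each). Vehicle was DMSO/5% glucose with 1/250 volume 5 mol/L HCl (1:19 i.v., 1:9 p.o.). Vena cava blood was drawn at 0.083 (i.v. only), 0.25, 0.5, 1, 2, 4, 6, 8 and 24 h, n = 4 per time point. Plasma was extracted and assayed by reversed-phase HPLC with fluorescence detection. Values are the mean of four animals.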

[2] = Tmax in CD1 (ICR) mouse 10 mg/kg, po; assay type: ADME, organism-based; parameters: dose 10 mg/kg, route oral; conditions: in vivo; method in brief: as §1
[3] = Cmax in CD1 (ICR) mouse at 10 mg/kg, po; assay type: ADME, organism-based; parameters: dose 10 mg/kg, route oral; conditions: in vivo; method in brief: as §1
[4] = Volume of distribution at steady state in CD1 (ICR) mouse 3 mg/kg, iv; assay type: ADME, organism-based; parameters: dose 3 mg/kg, route intravenous; conditions: in vivo, read-out: Vdss; method in brief: as §1
[5] = Clearance in CD1 (ICR) mouse at 3 mg/kg, iv; assay type: ADME, organism-based; parameters: dose 3 mg/kg, route intravenous; conditions: in vivo; method in brief: as §1
[6] = Oral bioavailability in CD1 (ICR) mouse at 10 mg/kg; assay type: ADME, organism-based; conditions: in vivo; method in brief: as §1
[7] = Terminal half life in CD1 (ICR) mouse at 3 mg/kg, iv; assay type: ADME, organism-based; parameters: dose 3 mg/kg, route intravenous; conditions: in vivo, read-out: beta t1/2 (converted); method in brief: as §1
[8] = AUC in CD1 (ICR) mouse at 10 mg/kg, po; assay type: ADME, organism-based; parameters: dose 10 mg/kg, route oral; conditions: plasma; method in brief: as §1
Liver microsomes = experiment: Intrinsic clearance in human liver microsomes after 15 mins; assay type: ADME, Microsome
Method in brief: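 Compound at 0.3 μmol/L (0.03% DMSO final) was incubated with pooled human liver microsomes (0.1 mg/mL protein) and an NADPH-generating system at 37 °C for 0 and 15 min. Reactions were quenched with acetonitrile/methanol containing internal standard. Parent depletion was measured by LC/MS/MS. Values are the mean of six measurements.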

| Structure (SMILES) | CLint (Liver microsomes) [µL/min/mg] | other results |
| --- | --- | --- |
| CCc1nn2c(-c3c(OC)cc(COC)cc3OC)cccc2c1N(CC1CCOCC1)CC1CC1.Cc1ccc(S(=O)(=O)O)cc1 | – | AUC [1]: 850 ng·h/mL; Tmax [2]: 0.25 h; Cmax [3]: 320 ng/mL; Vd [4]: 3.74 L/kg; clearance [5]: 43.3 mL/min/kg; bioavailability [6]: 31%; half-life [7]: 2.2 h; AUC [8]: 870 ng·h/mL |
| CCc1nn2c(-c3c(C)cc(C)cc3OC)cccc2c1N(CC1CC1)CC1CC1 | 1120 | – |
| CCc1nn2c(-c3c(C)cc(C)cc3OC)cccc2c1N(CCOC)CC1CC1 | 1690 | – |
| CCc1nn2c(-c3c(C)cc(C)cc3OC)cccc2c1N(CCCF)CC1CC1 | 1410 | – |
| CCc1nn2c(-c3c(C)cc(C)cc3OC)cccc2c1N(CC1CC1)CC1CCOC1 (centres undefined) | 1350 | – |
| CCc1nn2c(-c3c(C)cc(C)cc3OC)cccc2c1N(CC1CC1)CC1CCCO1 (centres undefined) | 1230 | – |
| CCc1nn2c(-c3c(C)cc(C)cc3OC)cccc2c1N(CC1CCOCC1)CC1CC1 | 450 | – |
| CCc1nn2c(-c3c(OC)cc(C)cc3OC)cccc2c1N(CC1CCOCC1)CC1CC1 | 440 | – |
| CCc1nn2c(-c3c(C)cc(OC)cc3OC)cccc2c1N(CC1CCOCC1)CC1CC1 | 450 | – |
| CCc1nn2c(-c3c(OC)cc(OC)cc3OC)cccc2c1N(CC1CCOCC1)CC1CC1 | 450 | – |
| CCc1nn2c(-c3cc(OC)c(OC)cc3OC)cccc2c1N(CC1CCOCC1)CC1CC1 | 600 | – |
| CCc1nn2c(-c3c(OC)cc(COC)cc3OC)cccc2c1N(CC1CCOCC1)CC1CC1 | 300 | – |
| CCc1nn2c(-c3c(COC)cc(OC)cc3OC)cccc2c1N(CC1CCOCC1)CC1CC1 | 530 | – |
| CCOCc1cc(OC)c(-c2cccc3c(N(CC4CCOCC4)CC4CC4)c(CC)nn23)c(OC)c1 | 520 | – |
| CCc1nn2c(-c3c(OC)cccc3OC)cccc2c1N(CC1CCOCC1)CC1CC1 | 740 | – |
| CCCN(CC1CCOCC1)c1c(CC)nn2c(-c3c(OC)cc(C)cc3OC)cccc12 | 890 | – |
| CCCN(CC1CCOCC1)c1c(CC)nn2c(-c3c(OC)cc(COC)cc3OC)cccc12 | 700 | – |
| COCc1cc(OC)c(-c2cccc3c(N(CC4CCOCC4)CC4CC4)c(OC)nn23)c(OC)c1 | 760 | – |
| COCc1cc(OC)c(-c2cccc3c(N(CC4CCOCC4)CC4CC4)c(SC)nn23)c(OC)c1 | 340 | – |
| COCc1cc(OC)c(-c2cccc3c(N(CC4CCOCC4)CC4CC4)c(C)nn23)c(OC)c1 | 110 | – |
| COCc1cc(OC)c(-c2cccc3c(N(CC4CCOCC4)CC4CC4)c(C#N)nn23)c(OC)c1 | 1100 | – |
| COc1cc(C)cc(OC)c1-c1cccc2c(N(CC3CCOCC3)CC3CC3)c(OC)nn12 | 570 | – |
